This is an account of results in ChEMBL document CHEMBL4011617, “Ugi Reaction-Derived α-Acyl Aminocarboxamides Bind to Phosphatidylinositol 3-Kinase-Related Kinases, Inhibit HSF1-Dependent Heat Shock Response, and Induce Apoptosis in Multiple Myeloma Cells” (J Med Chem, 2017).

The source made the active and inactive calls. The calls are words filed in the database; no cut-off is given here.

Experiment [1] deals with INA-6. Description: Inhibition of heat shock response in human INA-6 cells assessed as reduction in HSF-1 mediated upregulation of the heat shock protein HSP27 at 50 uM preincubated for 4 hrs followed by HSP90 inhibitor and HSR inducer NVP-AUY922 addition measured after 4 hrs by ELISA. Type of experiment: functional, cell-based.
In experiment [2] the test system is INA-6. Nature of the experiment: Downregulation of NVP-AUY922-induced HSF-1 protein expression in human INA-6 cells at 50 uM preincubated for 4 hrs followed by NVP-AUY922 addition measured after 4 hrs by Western blot method. Type of experiment: functional, cell-based. An outline of the steps: (§1)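 INA-6 myeloma cells pretreated with test compound for 4 h, then co-treated with the HSP90 inhibitor/HSR inducer NVP-AUY922 for a further 4 h. Cells harvested; HSP72, HSP27, HSF1 or phospho-HSF1 probed by Western blot with β-actin as loading control. DMSO-only cells were the negative control; NVP-AUY922-only cells were the positive control.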

For experiment [3], the system named is INA-6. Nature of the experiment: Inhibition of heat shock response in human INA-6 cells assessed as reduction in HSF-1 mediated upregulation of the heat shock protein HSP27 at 50 uM preincubated for 4 hrs followed by HSP90 inhibitor and HSR inducer NVP-AUY922 addition measured after 4 hrs by Western blot method. Type of experiment: functional, cell-based. A digest of the protocol:
as §1

The subject of experiment [4] is INA-6. Nature of the experiment: Inhibition of heat shock response in human INA-6 cells assessed as reduction in HSF-1 mediated upregulation of the heat shock protein HSP72 at 50 uM preincubated for 4 hrs followed by HSP90 inhibitor and HSR inducer NVP-AUY922 addition measured after 4 hrs by Western blot method. Type of experiment: functional, cell-based. An outline of the steps: as §1

The test system of experiment [5] is INA-6. Description: Inhibition of heat shock response in human INA-6 cells assessed as reduction in HSF-1 mediated upregulation of the heat shock protein HSP72 at 50 uM preincubated for 4 hrs followed by HSP90 inhibitor and HSR inducer NVP-AUY922 addition measured after 4 hrs by ELISA. Type of experiment: functional, cell-based. A digest of the protocol: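 HSP72 quantified by ELISA in the same protein lysates used for Western blots. INA-6 cells received compound for 4 h, then NVP-AUY922 co-treatment for 4 h more to stimulate HSF1. DMSO-only and NVP-AUY922-only cells served as negative and positive controls.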

Experiment [6] addresses T1, Heat shock factor protein 1 (Homo sapiens) (UniProt Q00613).
T1 sequence (whole entry): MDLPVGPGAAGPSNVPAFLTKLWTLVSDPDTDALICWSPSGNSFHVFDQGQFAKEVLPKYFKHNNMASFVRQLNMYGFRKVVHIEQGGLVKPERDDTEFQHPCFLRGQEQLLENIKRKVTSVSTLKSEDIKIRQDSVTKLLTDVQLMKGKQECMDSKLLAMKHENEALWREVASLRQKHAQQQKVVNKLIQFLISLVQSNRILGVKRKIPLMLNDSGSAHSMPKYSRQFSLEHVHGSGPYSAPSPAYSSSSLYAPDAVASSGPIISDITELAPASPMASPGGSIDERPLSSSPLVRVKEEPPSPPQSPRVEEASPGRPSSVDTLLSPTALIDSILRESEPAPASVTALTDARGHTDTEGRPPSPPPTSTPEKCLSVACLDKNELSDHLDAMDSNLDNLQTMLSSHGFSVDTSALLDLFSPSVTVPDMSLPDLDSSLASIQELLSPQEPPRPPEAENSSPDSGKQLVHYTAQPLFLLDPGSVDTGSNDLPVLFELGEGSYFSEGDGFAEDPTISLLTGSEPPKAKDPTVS
Nature of the experiment: Inhibition of NVP-AUY922-induced HSF-1 phosphorylation at S326 residue in human INA-6 cells at 50 uM preincubated for 4 hrs followed by NVP-AUY922 addition measured after 4 hrs by Western blot method. Type of experiment: cell-based. A digest of the protocol:
as §1

Turning to `C/C=C/C(=O)N(Cc1ccccc1Cl)C(C(=O)NC(C)(C)C)c1ccccc1Br` (racemic), the “heat shock response inhibition (active/not active)” value in the experiment with INA-6 [1] and in the experiment on INA-6 [4] was “Active” in each case. In the experiment with INA-6 [2], the outcome was Active. Also, the “activity call (active/not active) for inhibition of HSP27 upregulation” value with INA-6 [3] is “Active”. In addition, in the experiment on INA-6 [5], the “HSP72 upregulation inhibition (active/not active)” value is “Active”. The inhibition entry in experiment [6] is “Active”.
As to `O=C(NCc1ccccc1)C(c1ccc(Br)cc1)N(C(=O)CCc1ccc(O)cc1)C1CC1` (racemic), the “heat shock response inhibition (active/not active)” value in the experiment on INA-6 [1] and in the experiment on INA-6 [4] was “Active” each time. For the same molecule, the result with INA-6 [2] was Active. The “activity call (active/not active) for inhibition of HSP27 upregulation” value in the experiment on INA-6 [3] is “Active”. Further, the “HSP72 upregulation inhibition (active/not active)” value in the experiment on INA-6 [5] is “Active”. Further, in experiment [6], the inhibition entry was “Active”.
As for `O=C(NCc1ccccc1)C(c1ccc(Br)cc1)N(C(=O)CCc1ccccc1)C1CC1` (racemic), the “heat shock response inhibition (active/not active)” value in the experiment with INA-6 [1] and in the experiment on INA-6 [4] was “Active” in each case. The outcome with INA-6 [2] was Active. In addition, the “activity call (active/not active) for inhibition of HSP27 upregulation” value in the experiment on INA-6 [3] was “Active”. Further, the “HSP72 upregulation inhibition (active/not active)” value with INA-6 [5] was “Active”. Further, in experiment [6], the inhibition entry is “Active”.
In the case of `C=CC(=O)N(CCOCCO)C(C(=O)NC(C)(C)C)c1ccccc1Br` (racemic), in the experiment on INA-6 [3], the “activity call (active/not active) for inhibition of HSP27 upregulation” value is “inactive”. Moreover, the “heat shock response inhibition (active/not active)” value in the experiment with INA-6 [4] is “inactive”. The “HSP72 upregulation inhibition (active/not active)” value in the experiment with INA-6 [5] was “inactive”.
`C/C=C/C(=O)N(Cc1ccco1)C(C(=O)NC1CCCCC1)c1ccccc1Br` (racemic): the “activity call (active/not active) for inhibition of HSP27 upregulation” value with INA-6 [3] was “inactive”. The “heat shock response inhibition (active/not active)” value with INA-6 [4] was “inactive”. Besides, the “HSP72 upregulation inhibition (active/not active)” value in the experiment on INA-6 [5] was “inactive”.
Turning to `O=C(NCc1ccccc1)C(c1ccccc1)N(C(=O)/C=C/c1ccccc1)C1CC1` (racemic), the “heat shock response inhibition (active/not active)” value in the experiment on INA-6 [1] and with INA-6 [4] was “Active” throughout. Also, the outcome in the experiment with INA-6 [2] was Active. Besides, in the experiment on INA-6 [3], the “activity call (active/not active) for inhibition of HSP27 upregulation” value was “Active”. The “HSP72 upregulation inhibition (active/not active)” value with INA-6 [5] is “Active”. For the same molecule, the inhibition result in experiment [6] was “Active”.
As for `O=C(NCc1ccccc1)C(c1ccc(OCCBr)cc1)N(C(=O)CCc1ccccc1)C1CC1` (racemic), the “heat shock response inhibition (active/not active)” value with INA-6 [1] and in the experiment on INA-6 [4] was “Active” in each case. Moreover, the outcome with INA-6 [2] was Active. Besides, the “activity call (active/not active) for inhibition of HSP27 upregulation” value in the experiment on INA-6 [3] was “Active”. Moreover, in the experiment with INA-6 [5], the “HSP72 upregulation inhibition (active/not active)” value is “Active”. For the same molecule, in experiment [6], the inhibition result was “Active”.
On to `CCCN(C(=O)/C=C/c1ccccc1)C(C(=O)NCCN1CCOCC1)c1ccccc1Br` (racemic), for which the “activity call (active/not active) for inhibition of HSP27 upregulation” value in the experiment on INA-6 [3] is “inactive”. The “heat shock response inhibition (active/not active)” value in the experiment on INA-6 [4] was “inactive”. In addition, in the experiment on INA-6 [5], the “HSP72 upregulation inhibition (active/not active)” value is “inactive”.
As for `NCCOCCOCCNCCOc1ccc(C(C(=O)NCc2ccccc2)N(C(=O)CCc2ccc(O)cc2)C2CC2)cc1` (stereo not given), the “heat shock response inhibition (active/not active)” value with INA-6 [1] was “inactive”. Moreover, the “activity call (active/not active) for inhibition of HSP27 upregulation” value in the experiment with INA-6 [3] is “inactive”. Also, in the experiment with INA-6 [5], the “HSP72 upregulation inhibition (active/not active)” value was “inactive”.
For the molecule `O=C(NCCN1CCOCC1)C(c1ccccc1)N(Cc1ccccc1)C(=O)/C=C/c1ccc(Cl)cc1Cl` (racemic), the “heat shock response inhibition (active/not active)” value in the experiment with INA-6 [1] and with INA-6 [4] was “Active” each time. Besides, in the experiment with INA-6 [2], the result was Active. The “activity call (active/not active) for inhibition of HSP27 upregulation” value in the experiment on INA-6 [3] is “Active”. Also, the “HSP72 upregulation inhibition (active/not active)” value with INA-6 [5] was “Active”. For the same molecule, in experiment [6], the inhibition result was “Active”.
Turning to `O=C(NCCN1CCOCC1)C(c1ccccc1Br)N(Cc1ccccc1)C(=O)/C=C/c1ccc(Cl)cc1Cl` (racemic), the “heat shock response inhibition (active/not active)” value with INA-6 [1] and in the experiment on INA-6 [4] was “Active” throughout. Besides, the result with INA-6 [2] was Active. Also, in the experiment with INA-6 [3], the “activity call (active/not active) for inhibition of HSP27 upregulation” value is “Active”. In addition, the “HSP72 upregulation inhibition (active/not active)” value in the experiment on INA-6 [5] was “Active”. In addition, the inhibition result in experiment [6] was “Active”.
Consider `CN(C(=O)/C=C/c1ccccc1)C(C(=O)NCc1ccccc1)c1ccccc1Br` (racemic), for which the “heat shock response inhibition (active/not active)” value in the experiment with INA-6 [1] and in the experiment on INA-6 [4] was “Active” each time. Also, in the experiment with INA-6 [2], the outcome was Active. The “activity call (active/not active) for inhibition of HSP27 upregulation” value in the experiment on INA-6 [3] is “Active”. The “HSP72 upregulation inhibition (active/not active)” value in the experiment with INA-6 [5] is “Active”. For the same molecule, the inhibition entry in experiment [6] was “Active”.
Consider `C=CC(=O)N(CCc1ccc(OC)c(OC)c1)C(C(=O)NCCCCC)c1ccccc1Br` (racemic), for which the “heat shock response inhibition (active/not active)” value in the experiment with INA-6 [1] and in the experiment with INA-6 [4] was “Active” each time. Besides, the result in the experiment on INA-6 [2] was Active. For the same molecule, the “activity call (active/not active) for inhibition of HSP27 upregulation” value in the experiment with INA-6 [3] is “Active”. In addition, the “HSP72 upregulation inhibition (active/not active)” value in the experiment with INA-6 [5] was “Active”. In experiment [6], the inhibition result is “Active”.
For the molecule `O=C(NCc1ccccc1)C(c1ccccc1Br)N(Cc1ccccc1)C(=O)/C=C/c1ccccc1` (racemic), the “activity call (active/not active) for inhibition of HSP27 upregulation” value in the experiment with INA-6 [3] is “inactive”. Besides, the “heat shock response inhibition (active/not active)” value with INA-6 [4] is “inactive”. Besides, in the experiment on INA-6 [5], the “HSP72 upregulation inhibition (active/not active)” value was “inactive”.
Consider `CCCN(C(=O)/C=C/c1ccc(OC)cc1)C(C(=O)NC1CCCCC1)c1ccccc1Br` (racemic), for which the “heat shock response inhibition (active/not active)” value in the experiment with INA-6 [1] and in the experiment on INA-6 [4] was “Active” throughout. In addition, the result in the experiment with INA-6 [2] was Active. The “activity call (active/not active) for inhibition of HSP27 upregulation” value in the experiment with INA-6 [3] was “Active”. In the experiment on INA-6 [5], the “HSP72 upregulation inhibition (active/not active)” value was “Active”. Also, the inhibition entry in experiment [6] was “Active”.
